Each structure is given as a SMILES string.

What all share (details): stereoisomer not certain
One assay has as its target T1, UniProt Q8VF24.
T1 sequence (whole entry): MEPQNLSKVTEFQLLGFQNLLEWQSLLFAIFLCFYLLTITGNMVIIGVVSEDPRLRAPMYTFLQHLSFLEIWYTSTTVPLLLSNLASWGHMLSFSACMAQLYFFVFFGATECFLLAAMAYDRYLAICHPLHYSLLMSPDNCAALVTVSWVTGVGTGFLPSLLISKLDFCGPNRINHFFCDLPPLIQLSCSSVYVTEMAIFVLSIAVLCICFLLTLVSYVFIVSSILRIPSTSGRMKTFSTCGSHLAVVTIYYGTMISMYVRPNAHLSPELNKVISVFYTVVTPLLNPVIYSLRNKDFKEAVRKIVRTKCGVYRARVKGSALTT
In short, it runs like this:
(§1)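 Each receptor–molecule pair is labelled responsive or non-responsive (inactive) according to whether the original authors judged the measured signal statistically different from baseline. The data were taken from the main text and supplementary material of published papers and checked for typos and inconsistencies. Assay methods differed by source, with transient luciferase assays in mammalian cell lines being common.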

The target of the next assay is T2, UniProt Q8VF43.
T2 sequence (whole entry): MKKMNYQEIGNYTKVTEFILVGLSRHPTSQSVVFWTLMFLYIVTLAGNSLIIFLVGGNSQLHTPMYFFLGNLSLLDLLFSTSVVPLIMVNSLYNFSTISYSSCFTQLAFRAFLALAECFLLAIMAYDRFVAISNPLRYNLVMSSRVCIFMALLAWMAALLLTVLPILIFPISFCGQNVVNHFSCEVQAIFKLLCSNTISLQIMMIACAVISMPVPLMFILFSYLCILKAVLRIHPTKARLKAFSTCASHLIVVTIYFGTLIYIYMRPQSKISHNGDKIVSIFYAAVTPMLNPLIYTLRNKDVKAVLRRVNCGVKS
Summed up:
as §1

In a further assay the target is T3, UniProt Q8VF44.
T3 sequence (whole entry): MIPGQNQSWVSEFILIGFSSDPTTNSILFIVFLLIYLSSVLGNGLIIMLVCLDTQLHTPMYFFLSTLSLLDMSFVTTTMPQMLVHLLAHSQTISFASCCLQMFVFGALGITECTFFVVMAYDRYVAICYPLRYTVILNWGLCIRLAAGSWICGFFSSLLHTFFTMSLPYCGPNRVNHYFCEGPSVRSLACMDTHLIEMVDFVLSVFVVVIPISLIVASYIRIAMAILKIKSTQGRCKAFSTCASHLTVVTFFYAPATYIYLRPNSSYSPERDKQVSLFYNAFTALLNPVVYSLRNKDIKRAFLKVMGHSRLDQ
In short, it runs like this: as §1

In another assay the target is T4, UniProt Q8VF52.
T4 sequence (whole entry): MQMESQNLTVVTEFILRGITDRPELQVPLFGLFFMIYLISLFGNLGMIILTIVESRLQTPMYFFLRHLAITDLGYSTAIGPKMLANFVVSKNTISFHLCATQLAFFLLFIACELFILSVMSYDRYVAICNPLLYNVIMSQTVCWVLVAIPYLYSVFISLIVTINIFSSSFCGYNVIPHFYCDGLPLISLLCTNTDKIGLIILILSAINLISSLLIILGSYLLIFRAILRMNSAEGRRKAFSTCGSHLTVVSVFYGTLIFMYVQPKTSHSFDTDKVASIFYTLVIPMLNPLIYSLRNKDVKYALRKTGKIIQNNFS
Summed up: as §1

Another assay concerns the target T5, UniProt Q8VFG6.
T5 sequence (whole entry): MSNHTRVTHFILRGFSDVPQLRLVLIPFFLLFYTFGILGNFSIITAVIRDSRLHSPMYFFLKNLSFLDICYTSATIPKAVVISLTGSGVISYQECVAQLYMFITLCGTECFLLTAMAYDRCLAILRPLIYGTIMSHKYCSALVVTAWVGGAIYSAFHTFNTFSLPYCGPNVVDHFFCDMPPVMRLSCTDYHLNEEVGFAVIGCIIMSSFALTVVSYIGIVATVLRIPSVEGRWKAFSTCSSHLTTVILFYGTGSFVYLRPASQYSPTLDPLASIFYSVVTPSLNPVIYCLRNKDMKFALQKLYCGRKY
Summed up:
as §1

In the next assay the target is T6, UniProt Q8VFM8.
T6 sequence (whole entry): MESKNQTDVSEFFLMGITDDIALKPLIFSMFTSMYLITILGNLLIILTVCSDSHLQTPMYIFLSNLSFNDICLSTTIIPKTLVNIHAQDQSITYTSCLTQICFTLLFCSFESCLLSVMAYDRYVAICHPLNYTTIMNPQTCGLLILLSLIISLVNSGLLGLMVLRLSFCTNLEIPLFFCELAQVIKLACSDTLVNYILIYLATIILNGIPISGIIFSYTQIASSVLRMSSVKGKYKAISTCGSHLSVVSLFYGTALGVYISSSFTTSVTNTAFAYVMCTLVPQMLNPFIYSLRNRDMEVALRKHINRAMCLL
Summed up:
as §1

The next assay deals with UniProt Q8VF06. Summed up: as §1
Chain of UniProt Q8VF06 (Q8VF06 as listed by the source): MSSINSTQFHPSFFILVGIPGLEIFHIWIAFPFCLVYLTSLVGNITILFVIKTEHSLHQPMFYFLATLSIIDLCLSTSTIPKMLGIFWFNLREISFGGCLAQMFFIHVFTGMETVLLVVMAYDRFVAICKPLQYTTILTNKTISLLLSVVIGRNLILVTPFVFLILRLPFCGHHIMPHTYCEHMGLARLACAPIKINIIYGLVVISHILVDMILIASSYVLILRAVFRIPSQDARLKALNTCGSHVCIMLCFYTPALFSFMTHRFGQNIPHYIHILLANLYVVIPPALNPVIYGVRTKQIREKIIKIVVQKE
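Also: active if original authors judged signal statistically different from baseline.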

Take `CCCCOC=O`: the “odorant receptor agonist call” value with UniProt Q8VF24, in the assay with UniProt Q8VF43, with UniProt Q8VF44, with UniProt Q8VF52, with UniProt Q8VFG6 and with UniProt Q8VFM8 was “inactive” each time.

Take `CCCCCCCC(=O)[O-].[H+]`: in the assay with UniProt Q8VF06, the “odorant receptor agonist call” value was “active”. For the same compound, the “odorant receptor agonist call” value in the assay with UniProt Q8VF24, with UniProt Q8VF44, with UniProt Q8VF52 and with UniProt Q8VFG6 was “inactive” throughout.

Regarding `CC12CCC(CC1=O)C2(C)C` (configuration not stated), the “odorant receptor agonist call” value with UniProt Q8VF24 and with UniProt Q8VF52 was “active” throughout. Besides, the “odorant receptor agonist call” value in the assay with UniProt Q8VF43, with UniProt Q8VF44, with UniProt Q8VFG6 and in the assay with UniProt Q8VFM8 was “inactive” in each case.

As for `O=C([O-])CCCCCCCC(=O)[O-].[H+].[H+]`, the “odorant receptor agonist call” value in the assay with UniProt Q8VF06, with UniProt Q8VF43, with UniProt Q8VF52 and with UniProt Q8VFM8 was “inactive” in each case.

For the compound `O=C(c1ccccc1)c1ccccc1`, the “odorant receptor agonist call” value with UniProt Q8VF24, with UniProt Q8VF43, with UniProt Q8VF52, in the assay with UniProt Q8VFG6 and in the assay with UniProt Q8VFM8 was “inactive” in each case. In addition, the “odorant receptor agonist call” value with UniProt Q8VF44 is “active”.

As to `CCCCCCC(C)=O`, the “odorant receptor agonist call” value with UniProt Q8VF24, with UniProt Q8VF43, in the assay with UniProt Q8VF44, with UniProt Q8VF52, with UniProt Q8VFG6 and with UniProt Q8VFM8 was “inactive” throughout.

For the compound `CCCCC(=O)CC`, the “odorant receptor agonist call” value in the assay with UniProt Q8VF24, with UniProt Q8VF43, with UniProt Q8VF44, with UniProt Q8VF52, in the assay with UniProt Q8VFG6 and with UniProt Q8VFM8 was “inactive” in each case.

As for `C=C(C)C1CCC(C)C(=O)C1` (configuration not stated), the “odorant receptor agonist call” value with UniProt Q8VF24, in the assay with UniProt Q8VF43, in the assay with UniProt Q8VF44, in the assay with UniProt Q8VFG6 and with UniProt Q8VFM8 was “inactive” in each case. The “odorant receptor agonist call” value with UniProt Q8VF52 is “active”.

Take `O=C(O)CCCCCCCCCCCBr`: the “odorant receptor agonist call” value with UniProt Q8VF06 was “active”.

As to `CCCCCC=O`, the “odorant receptor agonist call” value with UniProt Q8VF24, with UniProt Q8VF43, in the assay with UniProt Q8VF44, with UniProt Q8VF52, in the assay with UniProt Q8VFG6 and with UniProt Q8VFM8 was “inactive” in each case.

In the case of `C=CCOC(=O)CCCCCC`, the “odorant receptor agonist call” value in the assay with UniProt Q8VF24, in the assay with UniProt Q8VF43, with UniProt Q8VF44, with UniProt Q8VF52, with UniProt Q8VFG6 and with UniProt Q8VFM8 was “inactive” throughout.

On to `O=C(O)CCCCCBr`, for which the “odorant receptor agonist call” value with UniProt Q8VF06, in the assay with UniProt Q8VF43, with UniProt Q8VF52 and with UniProt Q8VFM8 was “inactive” in each case.

As to `O=C(O)CCCCCCCCCC(=O)O`, the “odorant receptor agonist call” value with UniProt Q8VF06 is “inactive”.

With `CCCCCCO`, the “odorant receptor agonist call” value with UniProt Q8VF06, in the assay with UniProt Q8VF24, with UniProt Q8VF43, in the assay with UniProt Q8VF44, with UniProt Q8VF52 and with UniProt Q8VFG6 was “inactive” each time. Moreover, the “odorant receptor agonist call” value in the assay with UniProt Q8VFM8 was “inactive”.

Turning to `CCCCCCCO`, the “odorant receptor agonist call” value with UniProt Q8VF06, with UniProt Q8VF24, with UniProt Q8VF43, with UniProt Q8VF44, with UniProt Q8VF52 and with UniProt Q8VFG6 was “inactive” in each case. Moreover, in the assay with UniProt Q8VFM8, the “odorant receptor agonist call” value was “inactive”.

For the compound `CCCCCOC(=O)CCCCC`, the “odorant receptor agonist call” value in the assay with UniProt Q8VF24, with UniProt Q8VF43, with UniProt Q8VF44, with UniProt Q8VF52, with UniProt Q8VFG6 and with UniProt Q8VFM8 was “inactive” throughout.

`COc1cc(C(=O)O)ccc1O`: the “odorant receptor agonist call” value in the assay with UniProt Q8VF24, with UniProt Q8VF43, in the assay with UniProt Q8VF44, in the assay with UniProt Q8VF52, with UniProt Q8VFG6 and with UniProt Q8VFM8 was “inactive” in each case.

As for `CCCCCCCCCCO`, the “odorant receptor agonist call” value in the assay with UniProt Q8VF24, in the assay with UniProt Q8VF43, in the assay with UniProt Q8VF44, in the assay with UniProt Q8VF52, with UniProt Q8VFG6 and in the assay with UniProt Q8VFM8 was “inactive” each time.

`CC(=O)OC1(C)CCC23CC1C(C)(C)C2CCC3C` (configuration not stated): the “odorant receptor agonist call” value in the assay with UniProt Q8VF43 and in the assay with UniProt Q8VF52 was “active” throughout. In the assay with UniProt Q8VFM8, the “odorant receptor agonist call” value was “inactive”.

With `OCC=Cc1ccccc1`, the “odorant receptor agonist call” value with UniProt Q8VF43, with UniProt Q8VF52 and with UniProt Q8VFM8 was “inactive” each time.

For `CC(C)=CCCC(C)CCO` (configuration not stated), the “odorant receptor agonist call” value with UniProt Q8VF24, with UniProt Q8VF43, with UniProt Q8VF44, in the assay with UniProt Q8VF52, with UniProt Q8VFG6 and with UniProt Q8VFM8 was “inactive” each time.

(Values after the M2OR odorant receptor database.)
